Assays:
[1] = Pharmacokinetics in SD rats; type: in vivo, rat; conditions: for AUC: AUC 0-4h; for AUC / AUCINF / C0 / Cl / MRT / T1/2 / Vz: Gd by ICP-MS, NCA, n = 3
Method in brief: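 SD rats (3/sex) received a single IV dose of 0.04, 0.1 or 0.2 mmol/kg. Jugular blood was drawn predose and at 2, 5, 10, 15, 30 and 45 min and 1, 2, 3 and 4 h. Parameters were derived by noncompartmental analysis.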

CYP2B6 = CYP2B6 (Homo sapiens, UniProt P20813); conditions: 0.01, 0.1, 1, 10, and 100 μM, pooled human liver microsomes 0.5 mg/mL
[2] = Metabolic pathway study in human liver microsomes; type: in vitro ADME; conditions: 1 μM, 2 hours
MAOA = MAOA (Homo sapiens, UniProt P21397); test: SAFETYscan E/IC50 assay, MAOA; type: biochemical; conditions: concentration range 0.005 to 100 μM
Method in brief: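 Contract-laboratory in vitro panel of 78 targets, run in agonist and/or antagonist modes under provider SOPs over 0.005 to 100 μM. Panel formats included enzyme fragment complementation, FLIPR-based cellular assays, kinase binding and enzymatic assays.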

[3] = Metabolic stability in SD rat hepatocytes; type: in vitro ADME; conditions: 2 hours of incubation, LC-MS/MS
[4] = test system: cardiovascular and respiratory system functions; test: Cardiovascular and respiratory safety pharmacology in conscious beagle dogs; type: in vivo, dog; conditions: single IV 0.07, 0.21, or 0.70 mmol/kg
Method in brief: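 GLP study in 9 conscious beagle dogs (4 M, 5 F) given a single IV dose of saline or 0.07, 0.21 or 0.70 mmol/kg, at 3.5 mL/kg. Recorded within 1 h predose and at 0.5, 1, 2, 4 and 24 h: ECG (HR, PR, QRS, QT/QTcF, QRS voltage, STe, rhythm, waveform), systolic/diastolic/mean blood pressure, respiratory frequency and tidal volume.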

[5] = Gd remaining in rat tissues after toxicity study; type: in vivo; conditions: for Measured Concentration of Gd, Mean: day 29, ICP-MS
Method in brief: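 Femur, abdominal skin, liver, brain, quadriceps, lung, heart, kidney, spleen, colon and jejunum were collected, and residual Gd was measured by ICP-MS.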

[6] = SD rat ♀, 0.04 mmol/kg single IV
[7] = SD rat ♀, 0.1 mmol/kg single IV
[8] = SD rat ♀, 0.2 mmol/kg single IV
[9] = SD rat ♂, 0.04 mmol/kg single IV
[10] = SD rat ♂, 0.1 mmol/kg single IV
[11] = SD rat ♂, 0.2 mmol/kg single IV
[12] = rats, single dose 1.39 mmol/kg, day 15, ICP-MS

Sequence of MAOA (P21397 whole entry, species assumed, the tested form may be a part): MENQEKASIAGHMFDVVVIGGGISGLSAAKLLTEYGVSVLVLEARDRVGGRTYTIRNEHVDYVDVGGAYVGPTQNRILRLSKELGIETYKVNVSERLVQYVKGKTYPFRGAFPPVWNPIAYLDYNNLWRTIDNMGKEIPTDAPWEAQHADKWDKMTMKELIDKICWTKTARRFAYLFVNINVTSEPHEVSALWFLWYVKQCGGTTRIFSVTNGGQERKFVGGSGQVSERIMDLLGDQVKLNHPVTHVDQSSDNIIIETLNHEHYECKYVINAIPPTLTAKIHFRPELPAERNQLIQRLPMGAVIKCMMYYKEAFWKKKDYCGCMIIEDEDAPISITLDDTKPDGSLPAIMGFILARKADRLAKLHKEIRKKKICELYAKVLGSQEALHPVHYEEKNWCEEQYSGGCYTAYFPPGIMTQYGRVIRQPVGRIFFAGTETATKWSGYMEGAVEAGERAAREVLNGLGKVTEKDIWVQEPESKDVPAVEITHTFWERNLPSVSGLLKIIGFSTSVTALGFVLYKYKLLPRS
Sequence of CYP2B6 (P20813 whole entry): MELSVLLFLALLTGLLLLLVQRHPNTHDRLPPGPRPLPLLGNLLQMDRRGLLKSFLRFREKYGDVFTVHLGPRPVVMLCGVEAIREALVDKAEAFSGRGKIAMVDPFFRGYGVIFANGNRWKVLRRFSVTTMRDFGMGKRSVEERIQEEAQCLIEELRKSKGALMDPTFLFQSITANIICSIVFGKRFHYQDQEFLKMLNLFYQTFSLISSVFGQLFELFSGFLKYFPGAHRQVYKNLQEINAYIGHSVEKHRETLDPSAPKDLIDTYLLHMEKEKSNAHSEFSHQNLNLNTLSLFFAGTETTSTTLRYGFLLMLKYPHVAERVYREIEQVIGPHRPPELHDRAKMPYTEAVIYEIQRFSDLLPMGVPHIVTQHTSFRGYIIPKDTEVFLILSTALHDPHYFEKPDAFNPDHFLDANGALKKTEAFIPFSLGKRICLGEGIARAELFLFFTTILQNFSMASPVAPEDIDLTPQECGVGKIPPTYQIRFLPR

ZD2-N3-Gd(HP-DO3A) [MT218]
AUC [1, 6]: 10940 ng·h/mL
AUC [1, 7]: 27840 ng·h/mL
AUC [1, 8]: 58600 ng·h/mL
AUC [1, 9]: 11080 ng·h/mL
AUC [1, 10]: 28860 ng·h/mL
AUC [1, 11]: 53170 ng·h/mL
AUC Ratio ([1]; AUC(dose)/AUC(low dose), SD rat ♀, 0.04 mmol/kg): 1
AUC Ratio ([1]; AUC(dose)/AUC(low dose), SD rat ♂, 0.04 mmol/kg): 1
AUC Ratio ([1]; AUC(high dose)/AUC(low dose), SD rat ♀, 0.2 mmol/kg): 5.36
AUC Ratio ([1]; AUC(high dose)/AUC(low dose), SD rat ♂, 0.2 mmol/kg): 4.80
AUC Ratio ([1]; AUC(middle dose)/AUC(low dose), SD rat ♀, 0.1 mmol/kg): 2.55
AUC Ratio ([1]; AUC(middle dose)/AUC(low dose), SD rat ♂, 0.1 mmol/kg): 2.61
AUCINF [1, 6]: 11130 ng·h/mL
C0 [1, 6]: 75.09 µg/mL
Cl [1, 6]: 9.4683 mL/min/kg
MRT [1, 6]: 17.4 min
T1/2 [1, 6]: 16.8 min
Vz [1, 6]: 0.22422 L/kg
AUCINF [1, 7]: 28020 ng·h/mL
C0 [1, 7]: 158.07 µg/mL
Cl [1, 7]: 9.5898 mL/min/kg
MRT [1, 7]: 20.4 min
T1/2 [1, 7]: 19.2 min
Vz [1, 7]: 0.27335 L/kg
AUCINF [1, 8]: 58710 ng·h/mL
C0 [1, 8]: 209.22 µg/mL
Cl [1, 8]: 9.2098 mL/min/kg
MRT [1, 8]: 25.8 min
T1/2 [1, 8]: 19.2 min
Vz [1, 8]: 0.2564 L/kg
AUCINF [1, 9]: 11180 ng·h/mL
C0 [1, 9]: 49.09 µg/mL
Cl [1, 9]: 9.6403 mL/min/kg
MRT [1, 9]: 22.2 min
T1/2 [1, 9]: 18 min
Vz [1, 9]: 0.24309 L/kg
AUCINF [1, 10]: 29010 ng·h/mL
C0 [1, 10]: 115.85 µg/mL
Cl [1, 10]: 9.172 mL/min/kg
MRT [1, 10]: 24 min
T1/2 [1, 10]: 18.6 min
Vz [1, 10]: 0.24018 L/kg
AUCINF [1, 11]: 53230 ng·h/mL
C0 [1, 11]: 248.60 µg/mL
Cl [1, 11]: 9.855 mL/min/kg
MRT [1, 11]: 22.2 min
T1/2 [1, 11]: 18 min
Vz [1, 11]: 0.25524 L/kg
mean plasma elimination half-life (t1/2) ([1]; rats, 0.1 mmol/kg IV): 18.6 min
inhibition of CYP2B6 activity (CYP2B6): did not inhibit
MT218 remaining ([2]; CYP1A2 group): 105%
MT218 remaining ([2]; CYP2B6 group): 117%
MT218 remaining ([2]; CYP2C8 group): 101%
MT218 remaining ([2]; CYP2C9 group): 98.8%
MT218 remaining ([2]; CYP2C19 group): 105%
MT218 remaining ([2]; CYP2D6 group): 109%
MT218 remaining ([2]; CYP3A4 group): 99.1%
inhibition rate (MAOA): 10.21%
remaining MT218 [3]: 67.5%
effect on ECG, blood pressure and respiratory function parameters [4]: no MT218-related effect
Measured Concentration of Gd, Mean ([5]; Female rat, Bone, 0.15 mmol/kg/d daily IV 2 weeks): 0.19 μg/g Tissue
Measured Concentration of Gd, Mean ([5]; Female rat, Bone, 0.46 mmol/kg/d daily IV 2 weeks): 1.13 μg/g Tissue
Measured Concentration of Gd, Mean ([5]; Female rat, Bone, 1.39 mmol/kg/d daily IV 2 weeks): 4.90 μg/g Tissue
Measured Concentration of Gd, Mean ([5]; Female rat, Brain, 0.15 mmol/kg/d daily IV 2 weeks): BQL
Measured Concentration of Gd, Mean ([5]; Female rat, Brain, 0.46 mmol/kg/d daily IV 2 weeks): 0.03 μg/g Tissue
Measured Concentration of Gd, Mean ([5]; Female rat, Brain, 1.39 mmol/kg/d daily IV 2 weeks): 0.40 μg/g Tissue
Measured Concentration of Gd, Mean ([5]; Female rat, Colon, 0.15 mmol/kg/d daily IV 2 weeks): 0.15 μg/g Tissue
Measured Concentration of Gd, Mean ([5]; Female rat, Colon, 0.46 mmol/kg/d daily IV 2 weeks): 1.02 μg/g Tissue
Measured Concentration of Gd, Mean ([5]; Female rat, Colon, 1.39 mmol/kg/d daily IV 2 weeks): 3.44 μg/g Tissue
Measured Concentration of Gd, Mean ([5]; Female rat, Heart, 0.15 mmol/kg/d daily IV 2 weeks): BQL
Measured Concentration of Gd, Mean ([5]; Female rat, Heart, 0.46 mmol/kg/d daily IV 2 weeks): 3.17 μg/g Tissue
Measured Concentration of Gd, Mean ([5]; Female rat, Heart, 1.39 mmol/kg/d daily IV 2 weeks): 1.85 μg/g Tissue
Measured Concentration of Gd, Mean ([5]; Female rat, Jejunum, 0.15 mmol/kg/d daily IV 2 weeks): 0.23 μg/g Tissue
Measured Concentration of Gd, Mean ([5]; Female rat, Jejunum, 0.46 mmol/kg/d daily IV 2 weeks): 0.73 μg/g Tissue
Measured Concentration of Gd, Mean ([5]; Female rat, Jejunum, 1.39 mmol/kg/d daily IV 2 weeks): 3.26 μg/g Tissue
Measured Concentration of Gd, Mean ([5]; Female rat, Kidney, 0.15 mmol/kg/d daily IV 2 weeks): 26.46 μg/g Tissue
Measured Concentration of Gd, Mean ([5]; Female rat, Kidney, 0.46 mmol/kg/d daily IV 2 weeks): 100.81 μg/g Tissue
Measured Concentration of Gd, Mean ([5]; Female rat, Kidney, 1.39 mmol/kg/d daily IV 2 weeks): 346.00 μg/g Tissue
Measured Concentration of Gd, Mean ([5]; Female rat, Liver, 0.15 mmol/kg/d daily IV 2 weeks): 0.31 μg/g Tissue
Measured Concentration of Gd, Mean ([5]; Female rat, Liver, 0.46 mmol/kg/d daily IV 2 weeks): 1.03 μg/g Tissue
Measured Concentration of Gd, Mean ([5]; Female rat, Liver, 1.39 mmol/kg/d daily IV 2 weeks): 4.11 μg/g Tissue
Measured Concentration of Gd, Mean ([5]; Female rat, Lung, 0.15 mmol/kg/d daily IV 2 weeks): 0.20 μg/g Tissue
Measured Concentration of Gd, Mean ([5]; Female rat, Lung, 0.46 mmol/kg/d daily IV 2 weeks): 1.27 μg/g Tissue
Measured Concentration of Gd, Mean ([5]; Female rat, Lung, 1.39 mmol/kg/d daily IV 2 weeks): 3.86 μg/g Tissue
Measured Concentration of Gd, Mean ([5]; Female rat, Muscle, 0.15 mmol/kg/d daily IV 2 weeks): 0.03 μg/g Tissue
Measured Concentration of Gd, Mean ([5]; Female rat, Muscle, 0.46 mmol/kg/d daily IV 2 weeks): 0.21 μg/g Tissue
Measured Concentration of Gd, Mean ([5]; Female rat, Muscle, 1.39 mmol/kg/d daily IV 2 weeks): 1.27 μg/g Tissue
Measured Concentration of Gd, Mean ([5]; Female rat, Skin, 0.15 mmol/kg/d daily IV 2 weeks): 0.14 μg/g Tissue
Measured Concentration of Gd, Mean ([5]; Female rat, Skin, 0.46 mmol/kg/d daily IV 2 weeks): 1.26 μg/g Tissue
Measured Concentration of Gd, Mean ([5]; Female rat, Skin, 1.39 mmol/kg/d daily IV 2 weeks): 4.56 μg/g Tissue
Measured Concentration of Gd, Mean ([5]; Female rat, Spleen, 0.15 mmol/kg/d daily IV 2 weeks): 0.32 μg/g Tissue
Measured Concentration of Gd, Mean ([5]; Female rat, Spleen, 0.46 mmol/kg/d daily IV 2 weeks): 1.41 μg/g Tissue
Measured Concentration of Gd, Mean ([5]; Female rat, Spleen, 1.39 mmol/kg/d daily IV 2 weeks): 4.69 μg/g Tissue
Measured Concentration of Gd, Mean ([5]; Male rat, Bone, 0.15 mmol/kg/d daily IV 2 weeks): 0.28 μg/g Tissue
Measured Concentration of Gd, Mean ([5]; Male rat, Bone, 0.46 mmol/kg/d daily IV 2 weeks): 0.70 μg/g Tissue
Measured Concentration of Gd, Mean ([5]; Male rat, Bone, 1.39 mmol/kg/d daily IV 2 weeks): 5.85 μg/g Tissue
Measured Concentration of Gd, Mean ([5]; Male rat, Brain, 0.15 mmol/kg/d daily IV 2 weeks): BQL
Measured Concentration of Gd, Mean ([5]; Male rat, Brain, 0.46 mmol/kg/d daily IV 2 weeks): 0.07 μg/g Tissue
Measured Concentration of Gd, Mean ([5]; Male rat, Colon, 0.15 mmol/kg/d daily IV 2 weeks): 0.18 μg/g Tissue
Measured Concentration of Gd, Mean ([5]; Male rat, Colon, 0.46 mmol/kg/d daily IV 2 weeks): 0.79 μg/g Tissue
Measured Concentration of Gd, Mean ([5]; Male rat, Colon, 1.39 mmol/kg/d daily IV 2 weeks): 3.92 μg/g Tissue
Measured Concentration of Gd, Mean ([5]; Male rat, Heart, 0.15 mmol/kg/d daily IV 2 weeks): 0.14 μg/g Tissue
Measured Concentration of Gd, Mean ([5]; Male rat, Heart, 0.46 mmol/kg/d daily IV 2 weeks): 1.72 μg/g Tissue
Measured Concentration of Gd, Mean ([5]; Male rat, Heart, 1.39 mmol/kg/d daily IV 2 weeks): 2.56 μg/g Tissue
Measured Concentration of Gd, Mean ([5]; Male rat, Jejunum, 0.15 mmol/kg/d daily IV 2 weeks): 0.17 μg/g Tissue
Measured Concentration of Gd, Mean ([5]; Male rat, Jejunum, 0.46 mmol/kg/d daily IV 2 weeks): 0.73 μg/g Tissue
Measured Concentration of Gd, Mean ([5]; Male rat, Jejunum, 1.39 mmol/kg/d daily IV 2 weeks): 3.72 μg/g Tissue
Measured Concentration of Gd, Mean ([5]; Male rat, Kidney, 0.15 mmol/kg/d daily IV 2 weeks): 15.15 μg/g Tissue
Measured Concentration of Gd, Mean ([5]; Male rat, Kidney, 0.46 mmol/kg/d daily IV 2 weeks): 70.70 μg/g Tissue
Measured Concentration of Gd, Mean ([5]; Male rat, Kidney, 1.39 mmol/kg/d daily IV 2 weeks): 519.85 μg/g Tissue
Measured Concentration of Gd, Mean ([5]; Male rat, Liver, 0.15 mmol/kg/d daily IV 2 weeks): 0.22 μg/g Tissue
Measured Concentration of Gd, Mean ([5]; Male rat, Liver, 0.46 mmol/kg/d daily IV 2 weeks): 1.96 μg/g Tissue
Measured Concentration of Gd, Mean ([5]; Male rat, Liver, 1.39 mmol/kg/d daily IV 2 weeks): 4.85 μg/g Tissue
Measured Concentration of Gd, Mean ([5]; Male rat, Lung, 0.15 mmol/kg/d daily IV 2 weeks): BQL
Measured Concentration of Gd, Mean ([5]; Male rat, Lung, 0.46 mmol/kg/d daily IV 2 weeks): 1.33 μg/g Tissue
Measured Concentration of Gd, Mean ([5]; Male rat, Lung, 1.39 mmol/kg/d daily IV 2 weeks): 4.83 μg/g Tissue
Measured Concentration of Gd, Mean ([5]; Male rat, Muscle, 0.15 mmol/kg/d daily IV 2 weeks): BQL
Measured Concentration of Gd, Mean ([5]; Male rat, Muscle, 0.46 mmol/kg/d daily IV 2 weeks): 0.22 μg/g Tissue
Measured Concentration of Gd, Mean ([5]; Male rat, Muscle, 1.39 mmol/kg/d daily IV 2 weeks): 1.15 μg/g Tissue
Measured Concentration of Gd, Mean ([5]; Male rat, Skin, 0.15 mmol/kg/d daily IV 2 weeks): 0.13 μg/g Tissue
Measured Concentration of Gd, Mean ([5]; Male rat, Skin, 0.46 mmol/kg/d daily IV 2 weeks): 0.95 μg/g Tissue
Measured Concentration of Gd, Mean ([5]; Male rat, Skin, 1.39 mmol/kg/d daily IV 2 weeks): 2.31 μg/g Tissue
Measured Concentration of Gd, Mean ([5]; Male rat, Spleen, 0.15 mmol/kg/d daily IV 2 weeks): 0.37 μg/g Tissue
Measured Concentration of Gd, Mean ([5]; Male rat, Spleen, 0.46 mmol/kg/d daily IV 2 weeks): 1.12 μg/g Tissue
Measured Concentration of Gd, Mean ([5]; Male rat, Spleen, 1.39 mmol/kg/d daily IV 2 weeks): 6.04 μg/g Tissue
Gd concentration in other tissues relative to the kidney concentration [5, 12]: < 1/20
Gd in the brain and muscles [5, 12]: not detected

— publication PMC9444296 (Investigative Radiology, 2022)
